What was measured:
[1] = target: Focal adhesion kinase 1 (Homo sapiens, UniProt Q05397); assay: Inhibition of N-terminal GST-fused human truncated FAK (376 to 1052 residues) expressed in baculovirus expression system using tyrosine kinase peptide as substrate measured after 50 mins in presence of ATP by homogenous time resolved flourescence assay
[2] = system: A549; assay: Antiproliferative activity against human A549 cells assessed as inhibition of cell growth measured after 72 hrs by MTT assay; format: functional, cell-based; details: A549, 72 h
Summary of the method: (§1)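 Cells were seeded at 4000–5000/well and held 24 h at 37 °C in 5% CO2. Compounds were added at the indicated final concentrations and incubated 72 h. MTT was added (5 mg/mL in PBS, stated as final) for 4 h at 37 °C. Formazan was dissolved in DMSO and absorbance read at 490 nm. The 50% growth-inhibitory concentration is the mean of three independent experiments ± SE.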

[3] = system: MDA-MB-231; assay: Antiproliferative activity against human MDA-MB-231 cells assessed as inhibition of cell growth measured after 72 hrs by MTT assay; format: functional, cell-based; details: MDA-MB-231, 72 h; summary of the method: as §1
[4] = system: U-87 MG; assay: Antiproliferative activity against human U-87MG cells assessed as inhibition of cell growth measured after 72 hrs by MTT assay; format: functional, cell-based, U-87MG ATCC; summary of the method: as §1
[5] = system: HK-2; assay: Cytotoxicity against human HK2 cells assessed as inhibition of cell proliferation measured after 72 hrs by MTT assay; format: cell-based; details: HK-2, 72 h; summary of the method: as §1

Sequence of Focal adhesion kinase 1 (Q05397 whole entry, the tested form may be a part): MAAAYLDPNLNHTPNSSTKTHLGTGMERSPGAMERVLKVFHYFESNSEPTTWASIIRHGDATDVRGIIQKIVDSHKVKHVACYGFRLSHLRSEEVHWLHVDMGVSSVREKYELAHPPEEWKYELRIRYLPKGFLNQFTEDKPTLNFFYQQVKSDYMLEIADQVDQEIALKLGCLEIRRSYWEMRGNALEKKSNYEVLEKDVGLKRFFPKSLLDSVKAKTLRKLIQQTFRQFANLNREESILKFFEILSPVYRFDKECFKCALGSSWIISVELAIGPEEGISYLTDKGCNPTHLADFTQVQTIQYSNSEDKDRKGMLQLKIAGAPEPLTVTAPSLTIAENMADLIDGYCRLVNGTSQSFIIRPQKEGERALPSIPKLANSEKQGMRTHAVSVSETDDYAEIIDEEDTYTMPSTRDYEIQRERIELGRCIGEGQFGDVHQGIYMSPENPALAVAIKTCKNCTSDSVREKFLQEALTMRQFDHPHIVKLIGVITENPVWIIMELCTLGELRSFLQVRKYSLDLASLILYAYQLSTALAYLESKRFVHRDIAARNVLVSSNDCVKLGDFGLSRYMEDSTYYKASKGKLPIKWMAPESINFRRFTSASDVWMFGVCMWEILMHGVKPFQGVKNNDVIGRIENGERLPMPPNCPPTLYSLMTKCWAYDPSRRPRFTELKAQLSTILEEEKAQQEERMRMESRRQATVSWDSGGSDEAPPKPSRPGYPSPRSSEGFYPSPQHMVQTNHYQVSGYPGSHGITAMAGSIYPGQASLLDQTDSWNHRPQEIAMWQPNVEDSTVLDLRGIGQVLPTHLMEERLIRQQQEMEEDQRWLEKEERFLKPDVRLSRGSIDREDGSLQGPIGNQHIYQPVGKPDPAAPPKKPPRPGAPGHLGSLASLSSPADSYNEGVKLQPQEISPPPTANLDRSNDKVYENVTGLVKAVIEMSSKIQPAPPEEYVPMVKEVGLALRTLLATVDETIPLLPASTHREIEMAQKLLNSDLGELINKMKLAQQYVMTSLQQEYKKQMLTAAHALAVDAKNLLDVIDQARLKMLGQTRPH

IC50 [1] [nM]	IC50 [2] [nM]	IC50 [3] [nM]	IC50 [4] [nM]	SMILES	IC50 [5] [nM]
132	870	560	–	COc1ccccc1-c1csc2cnc(Nc3ccc(C(=O)N[C@H]4CCNC4)c(F)c3)nc12	–
38.2	1900	1160	3590	COc1cc(C(=O)NC2CCNCC2)c(F)cc1Nc1ncc2scc(-c3ccccc3OC)c2n1	780
26.5	3420	3240	250	COc1ccccc1-c1csc2cnc(Nc3ccc(C(=O)NC4CCNCC4)cc3C)nc12	–
118	5710	5350	–	COc1ccccc1-c1csc2cnc(Nc3ccc(C(=O)NC4CCOCC4)c(F)c3)nc12	–
–	1160	4060	1670	CNC(=O)c1ccccc1Nc1nc(Nc2ccc(N3CCOCC3)cc2OC)ncc1Cl	–
79.3	310	2120	710	CNC(=O)c1ccc(Nc2ncc3scc(-c4ccccc4OC)c3n2)cc1	710
25.7	870	240	460	COc1ccccc1-c1csc2cnc(Nc3ccc(C(=O)NC4CCNCC4)c(C)c3)nc12	4450
71.3	430	260	–	COc1ccccc1-c1csc2cnc(Nc3ccc(C(=O)N[C@@H]4CCNC4)c(F)c3)nc12	–
38.8	360	110	650	COc1ccccc1-c1csc2cnc(Nc3ccc(C(=O)NC4CCNCC4)cc3)nc12	11400
166	5770	4390	2030	CCOc1cc(C(=O)NC2CCNCC2)ccc1Nc1ncc2scc(-c3ccccc3OC)c2n1	–
709	4110	2750	2090	COc1ccccc1-c1csc2cnc(Nc3ccc(C(=O)NC4CCNCC4)cc3C(F)(F)F)nc12	–
149	4450	8620	–	COc1ccccc1-c1csc2cnc(Nc3ccc(C(=O)NC[C@H]4CCCNC4)c(F)c3)nc12	–
199	410	410	360	COc1ccccc1-c1csc2cnc(Nc3ccc(NC(=O)[C@@H]4CCCNC4)cc3)nc12	–
47.8	660	350	–	COc1ccccc1-c1csc2cnc(Nc3ccc(C(=O)NC4CCN(C)CC4)c(F)c3)nc12	–
120	3410	1530	–	COc1ccccc1-c1csc2cnc(Nc3ccc(C(=O)NCC4CCNCC4)c(F)c3)nc12	–
27.2	2880	2240	6400	COc1cc(C(=O)NC2CCNCC2)ccc1Nc1ncc2scc(-c3ccccc3OC)c2n1	12200
57.7	450	1050	1060	COc1ccccc1-c1csc2cnc(Nc3ccc(NC(=O)C4CCNCC4)cc3)nc12	11700
144	1950	2770	210	COc1ccccc1-c1csc2cnc(Nc3ccc(NC(=O)CN)cc3)nc12	–
24.2	5390	2570	1480	COc1ccccc1-c1csc2cnc(Nc3cc(F)c(C(=O)NC4CCNCC4)cc3F)nc12	–
48.3	2750	1610	2370	COc1ccccc1-c1csc2cnc(Nc3ccc(C(=O)NC4CCNCC4)cc3F)nc12	–
111	5050	2890	–	COc1ccccc1-c1csc2cnc(Nc3ccc(C(=O)NC[C@@H]4CCCNC4)c(F)c3)nc12	–
167	500	440	300	COc1ccccc1-c1csc2cnc(Nc3ccc(NC(=O)[C@H]4CCCNC4)cc3)nc12	4890

SMILES	IC50 [1] [nM]	IC50 [2] [nM]	IC50 [3] [nM]	IC50 [4] [nM]	IC50 [5] [nM]
COP(=O)(Cc1ccc(Nc2ncc3scc(-c4ccccc4C(C)=O)c3n2)cc1)OC	1080	–	–	–	–
CCOP(=O)(Cc1ccc(Nc2ncc3scc(-c4ccccc4OC)c3n2)cc1)OCC	157	960	4940	1300	–
CNC(=O)c1cccc(-c2csc3cnc(Nc4ccc(CP(=O)(OC)OC)cc4)nc23)c1	324	–	–	–	–
COc1ccc(-c2csc3cnc(Nc4ccc(CP(=O)(OC)OC)cc4)nc23)cc1	1060	–	–	–	–
COc1ccccc1-c1csc2cnc(Nc3ccc(CP(=O)(OC)OC)cc3)nc12	134	1800	7810	1710	–
CCOP(=O)(Cc1ccc(Nc2ncc3scc(-c4ccccc4OC)c3n2)cc1)N1CCOCC1 (centres undefined)	351	850	8350	1220	–
CCOP(=O)(OCC)C(O)c1ccc(Nc2ncc3scc(-c4ccccc4OC)c3n2)cc1 (centres undefined)	321	350	2640	1950	–
COP(=O)(Cc1ccc(Nc2ncc3scc(-c4cccc(S(C)(=O)=O)c4)c3n2)cc1)OC	140	–	–	–	–
COP(=O)(Cc1ccc(Nc2ncc3scc(-c4cccc(C(C)=O)c4)c3n2)cc1)OC	351	–	–	–	–
CCOP(=O)(Cc1ccc(Nc2ncc3scc(-c4ccccc4OC)c3n2)cc1)NC (centres undefined)	184	1730	1210	1300	–
COP(=O)(Cc1ccc(Nc2ncc3scc(-c4cccc(NC(C)=O)c4)c3n2)cc1)OC	377	–	–	–	–
COP(=O)(Cc1ccc(Nc2ncc3scc(-c4cccc(N(C)S(C)(=O)=O)c4)c3n2)cc1)OC	638	–	–	–	–
